M18AAP inhibitor – blocks P. falciparum M18 aspartyl aminopeptidase; recombinant PfM18AAP, H-Glu-NHMec fluorogenic cleavage; inhibition, % at 7.35 µM; 1.2% of 290,000 active; AID 1822;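 active = inhibition above the campaign mean inhibition over all tested compounds plus 3 SD, cut at about 28% in these data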;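 also: 0% = plate median of test compound wells and 100% = 2 mM ZnCl2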
UBC13 polyUb – blocks human UBC13 polyubiquitin chain formation. P61088. TR-FRET. inhibition, % at 20 µM. 0.47% of 330,000 active. AID 485273; in the data active = inhibition above about 45%, passing the limit was not always enough; inconclusive = no clear call, values can overlap the other calls
EBNA-1 inh – blocks EBNA-1 binding to DNA; EBNA-1 DNA binding, fluorescence polarization; inhibition, % at 14.8 µM; 0.34% of 300,000 active; AID 1950; in the data active = inhibition above about 28%
PfGluPho inh – PfG6PD (Plasmodium falciparum) enzyme inhibition; 0.78% of 350,000 active; inhibition, % at 20 µM; PfGluPho enzyme, NADPH resazurin-diaphorase fluorescence; AID 504690;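 active = inhibition reaching at least a set limit at 20 µM in the primary screen, cut at about 59% in these data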;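 also: 0% = DMSO wells with substrate and 100% = DMSO wells lacking glucose-6-phosphate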
Apaf1 inhib – inhibitors of human Apaf-1 apoptosome; 0.71% of 330,000 active; AID 489030; inhibition, % at 20 µM; reconstituted apoptosome caspase-3 activity, DEVD-Rh110 fluorescence; active = inhibition of at least 40% at 20 µM;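 also: plate controls were DMSO wells for no effect and DEVD-CHO caspase inhibitor wells for full effect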
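Material: reconstituted apoptosome with Apaf-1, cytochrome c, caspase-9, procaspase-3, dATP. Technique: Rh110 fluorescence intensity. Buffer or medium: pH 7.5 Hepes buffer with CHAPS, BSA, DTT. Times: 30 min plus 50 min, RT.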
ZTA counter – blocks Epstein-Barr virus ZTA, an EBNA-1 counter-screen; ZTA-DNA binding, fluorescence polarization; inhibition, % at 11 µM; 0.15% of 320,000 active; in the data active = inhibition above about 33%
Casp3 counter – inhibits human caspase-3 in UBC13 counter-screen; 4% of 1,400 active; Recombinant caspase-3, Caspase-Glo 3/7 luminescence, 60 min; inhibition, % at 20 µM; shares compounds with UBC13 polyUb;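 active = mean inhibition across replicates above about 26%, limit read from the data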;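 also: plate controls were DMSO with caspase-3 for no effect and DMSO wells lacking enzyme for full effect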
UBC13 conf – human UBC13 polyubiquitin inhibition, confirmed. UBC13 polyubiquitination, TR-FRET, biochemical. inhibition, % at 10 µM. 68% of 1,400 active. shares compounds with UBC13 polyUb; in the data active = inhibition above about 45%; inconclusive = no clear call, values can overlap the other calls
Apaf-1 inh conf2 – Apaf-1 inhibition, single-dose confirmed | shares compounds with Apaf1 inhib | reconstituted apoptosome, caspase-3 DEVD-Rh110 fluorescence | inhibition, % at 20 µM | 25% of 1,800 active;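 active = mean inhibition of at least 40% at 20 µM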;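 also: plate controls were DMSO wells for no effect and DEVD-CHO caspase inhibitor control wells for full effect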
Rh110 quench – counter-screen for Apaf-1 inhibitors: fluorescence interference | shares compounds with Apaf1 inhib | Rh110 fluorescence interference, quenched caspase reaction | activation (fluorescence interference), % at 20 µM | 1,800 tested, under 10 active | AID 504615;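 active = signal rise of 40% or more at 20 µM, treated as a fluorescence artifact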
Apaf1 inh interf – counter-screen for Apaf-1 inhibitors: fluorescence interference, dose response; shares compounds with Apaf1 inhib; fluorescence interference counterscreen, Apaf-1 assay format; IC50, µM; 460 tested, under 10 active; call rule not given here
PfGluPho conf – PfG6PD inhibition, single-dose confirmed. shares compounds with PfGluPho inh. recombinant PfGluPho, NADPH-diaphorase-resazurin fluorescence. inhibition, % at 20 µM. 34% of 2,400 active;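 active = inhibition of at least 50% at 20 µM in any single replicate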;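 also: 0% = DMSO with substrate and 100% = DMSO lacking glucose-6-phosphate substrate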
Diaphorase 10uM – diaphorase inhibition or oxidation at 10 uM NADPH; shares compounds with PfGluPho inh; diaphorase-coupled resazurin reduction, fluorescence, NADPH 10 uM; inhibition, % at 20 µM; 39% of 820 active;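 active = average inhibition reaching 50% or more with the compound at 20 µM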;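 also: resorufin red fluorescence formed as diaphorase reduces resazurin using NADPH; 0% = DMSO with enzyme and 100% = DMSO without enzyme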
Diaph ctr 30uM – inhibits diaphorase or oxidizes, flagging false PfG6PD hits; shares compounds with PfGluPho inh; Diaphorase/resazurin coupled assay, resorufin fluorescence, 30 uM NADPH; inhibition, % at 20 µM; 29% of 820 active; AID 504863;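 active = inhibition averaging 50% or more, tested at 20 µM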;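 also: 0% = DMSO with enzyme and 100% = DMSO wells lacking diaphorase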
Starred values were filed as active, the others as inactive; u = inconclusive; x = no result given. A selection: hits, their analogues and other compounds. The true share with any hit is near 2.9%.

SMILES | M18AAP inhibitor | UBC13 polyUb | EBNA-1 inh | PfGluPho inh | Apaf1 inhib | ZTA counter | Apaf-1 inh conf2 | Rh110 quench | others
CN1CC2=Cc3ccccc3OC23Oc2ccccc2C=C3C1 | 4 | 85* | 12 | 120* | 9 | 4 | x | x | Casp3 counter=-2;UBC13 conf=94*;PfGluPho conf=90*;Diaphorase 10uM=86*;Diaph ctr 30uM=75*
COc1ccc(Br)cc1C1CC(=O)N2CN(C)CSC2=C1C#N (stereo unspecified) | 26 | -22 | 3 | 65* | 42* | 6 | 29 | 18 | PfGluPho conf=25
c1ccc2c(C[C@@H]3CNCCN3CCC34CC5CC(CC(C5)C3)C4)cccc2c1 | x | 50* | x | 5 | 66* | x | 24 | 14 | Casp3 counter=-3;UBC13 conf=53*
CCCCCCCNC(=O)C1(CC2CC(c3ccc(Cl)cc3)=NO2)CCNCC1 (stereo unspecified) | -1 | 83* | 8 | 9 | 41* | 15 | 30 | 9 | Casp3 counter=0;UBC13 conf=80*
COc1ccccc1C(=O)N=c1sc2c(C)ccc(OC)c2n1C | 3 | 48* | -7 | 63* | 11 | -3 | x | x | Casp3 counter=73*;UBC13 conf=u;PfGluPho conf=10
CCOc1cc2[nH]c(=O)n(CCCN3CCN(c4ccc(OC)cc4)CC3)c(=O)c2cc1OCC | 2 | 1 | -6 | -8 | -14 | 1 | x | x
Oc1ccc(NCc2ccccc2OCc2ccccc2F)cc1 | 7 | 1 | 2 | 76* | 92* | -8 | 30 | 10 | PfGluPho conf=42
FC(F)(F)c1cc(CO[C@@H]2CCCN[C@@H]2c2ccccc2)cc(C(F)(F)F)c1 | x | 58* | -2 | 67* | 47* | -7 | 10 | 8 | Casp3 counter=2;UBC13 conf=55*;PfGluPho conf=22
CCOc1cc(CNc2ccc(N3CCCC3)cc2)cc(Cl)c1OC | 10 | -19 | 97* | 84* | 55* | 159* | 51* | 9 | Apaf1 inh interf=>100;PfGluPho conf=63*;Diaphorase 10uM=-4;Diaph ctr 30uM=-5
O=[N+]([O-])c1ccc(Sc2ccncn2)c([N+](=O)[O-])c1 | x | x | x | 18 | x | x | x | x
CCC(C(=O)N1CCN(S(=O)(=O)c2ccc(F)cc2)CC1)c1ccccc1 (stereo unspecified) | x | 6 | x | -16 | -2 | 0 | x | x
c1ccc(C2(CN3CCNC[C@H]3Cc3cccc4ccccc34)CC2)cc1 | x | 59* | 3 | -8 | 53* | 6 | 2 | 5 | Casp3 counter=2;UBC13 conf=48*
Cc1cc(C(=O)CSc2ccc3c(c2)OCCO3)c(C)n1C1CC1 | 7 | -9 | 10 | 3 | 18 | -3 | x | x
CCOC(=O)/C(=C\c1cccc(O)c1)c1nc2sc(C)c(C)c2c(=O)[nH]1 | 29* | 67* | -7 | 69* | -4 | 9 | x | x | Casp3 counter=-1;UBC13 conf=66*;PfGluPho conf=20
COc1ccc(-c2csc(NC(=O)c3cc(C)oc3C)n2)cc1OC | -1 | 7 | -12 | 24 | 2 | 2 | x | x
COc1cc(OC)c(N(C)S(=O)(=O)c2cccc(C(=O)OCC(=O)N(C)Cc3ccccc3)c2)cc1Cl | x | x | x | 8 | x | x | x | x
Cc1ccc(NC(=O)COc2ccc(CCO)cc2-n2nc3ccccc3n2)cc1C | -9 | 8 | -14 | 7 | 24 | -8 | x | x
C#CCOCCOCCOCCNc1nc(N2CCN(C(=O)[C@H](CCCCN)n3cc([C@@H](N)C(C)CC)nn3)CC2)nc(N2CCN(C(=O)[C@H](Cc3cc4ccccc4[nH]3)n3cc([C@@H](N)C(C)CC)nn3)CC2)n1 (stereo partly specified) | x | 111* | x | 61* | 53* | x | 4 | -7 | Casp3 counter=-2;UBC13 conf=114*;PfGluPho conf=37
O=C(Nc1ccc2nc(-c3ccco3)c(-c3ccco3)nc2c1)NC1CC1 | 29* | u | x | 82* | 47* | x | 33 | 5 | PfGluPho conf=32
O=C(Nc1cccc(F)c1)C1CCCN(S(=O)(=O)c2cccc3cccnc23)C1 (stereo unspecified) | 6 | 0 | 0 | 11 | 7 | -7 | x | x
O=C(CNc1cccc2ccccc12)N/N=C/c1ccccn1 | -3 | -57 | 4 | 60* | 48* | 10 | 15 | 3 | PfGluPho conf=20
CCc1ccc(S(=O)(=O)ON2C(=O)c3ccccc3C2=O)cc1 | -1 | 17 | x | 49 | 0 | x | x | x
CCNc1ccccc1CP(=O)(c1ccccc1)c1ccccc1O (stereo unspecified) | 3 | -48 | 10 | 81* | 87* | 0 | 12 | -1 | PfGluPho conf=87*;Diaphorase 10uM=44;Diaph ctr 30uM=23
COc1cc(F)c(C(=O)NC(C)(C)CO)cc1OC | x | -1 | 0 | -3 | 7 | 0 | x | x
CCOc1ccc(S(=O)(=O)N2CCCC(C(=O)NCC3CCCO3)C2)cc1Cl (stereo unspecified) | x | -2 | 8 | -13 | 11 | 3 | x | x
CS(=O)(=O)Oc1ccc(Br)c2cccnc12 | -7 | -8 | -7 | 15 | 3 | 4 | x | x
O=C(Nc1ccc2c(c1)OCO2)c1ccc([N+](=O)[O-])cc1[N+](=O)[O-] | 11 | -7 | -8 | 13 | 10 | -12 | x | x
COc1cc(NS(=O)(=O)c2ccc(NC(=S)NC(=O)/C=C/c3ccc(OC)c(OC)c3)cc2)ncn1 | 4 | -6 | 4 | -13 | -13 | 3 | x | x
COc1ccc(-c2sc3ccccc3c2-c2ccc(OCCN3CCCCC3)cc2)cc1 | x | 72* | x | 14 | 55* | x | 16 | 5 | Casp3 counter=-3;UBC13 conf=u
COc1ccccc1/C=N\NC(=O)c1c(C)nc2ccc(Cl)cn12 | 2 | 0 | x | 49 | -10 | x | x | x | PfGluPho conf=23
